Active and inactive are the calls of the source. No cut-off for these calls is given here.
Experiments:
Rattus norvegicus [1] = experiment: Suppression of food intake in DIO rat at 1 mg/kg, po relative to control; assay type: functional
Method in brief: (§1)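 Acute study in diet-induced obese rats. A single oral dose was given and rats were monitored for 18 h. Food intake suppression and body weight change were measured relative to vehicle-treated controls.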

Plasma [2] = experiment: Drug level in Sprague-Dawley rat plasma at 30 mg/kg, po; assay type: ADME, organism-based; design: dose 30 mg/kg, route oral; conditions: in vivo, read-out: Drug uptake
Method in brief: (§2)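 Male Sprague Dawley rats dosed orally at 30 mg/kg. Motor coordination assessed on rotarod, with plasma and brain drug levels measured.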

Rattus norvegicus [3] = experiment: Reduction of body weight in DIO rat assessed as weight change at 0.1 mg/kg, po after 2 weeks; assay type: functional, organism-based; design: dose 0.1 mg/kg
Method in brief: (§3)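 DIO rats were dosed orally once daily for 2 weeks at 0.1, 0.3 or 1 mg/kg. Body weight change (g) was compared with vehicle, and the study ended 18 h after the day-14 dose.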

[4] = Metabolic stability in rat urine assessed as compound recovery at 1 mg/kg; assay type: ADME, organism-based; design: dose 1 mg/kg; conditions: read-out: Activity
Method in brief: (§4)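 Radioactivity excreted in bile and urine measured as percent of dose.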

Rattus norvegicus [5] = experiment: Reduction of body weight in DIO rat assessed as weight change at 1 mg/kg, po daily measured 18 hrs post dose on day 14; assay type: functional
Method in brief: (§5)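 Chronic study in diet-induced obese rats with daily oral dosing at 1 mg/kg (for some compounds 0.1 and 0.3 mg/kg as well). Body weight change and cumulative food intake suppression were measured relative to vehicle. The 14-day study ended 18 h after the day-14 dose; one study ended on day 13.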

[6] = Half life in dog; assay type: ADME, organism-based, Canis lupus familiaris; conditions: in vivo
Method in brief: (§6)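 PK in dog and rhesus macaque. Bioavailability, plasma clearance (mL/min/kg) and terminal half-life derived from plasma drug levels.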

[7] = Drug level in rat brain at 1 mg/kg, iv after 4 hrs; assay type: ADME, organism-based; design: dose 1 mg/kg, route intravenous; conditions: read-out: Drug uptake
Cytochrome P450 2C9 = Cytochrome P450 2C9 (Homo sapiens, UniProt P11712); experiment: Inhibition of CYP2C9; assay type: ADME
Method in brief: (§7)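 Inhibition of cytochrome P450 isoforms CYP3A4, CYP2C9, CYP2D6, CYP2C19 and CYP1A2, reported as IC50 in µM.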

[8] = Bioavailability in rat; assay type: ADME, organism-based; conditions: in vivo
Cytochrome P450 2D6 = Cytochrome P450 2D6 (Homo sapiens, UniProt P10635); experiment: Inhibition of CYP2D6; assay type: ADME; method in brief: as §7
Canis familiaris [9] = experiment: Toxicity in anesthetized dog assessed as change in heart rate up to 10 mg/kg, iv relative to control; assay type: organism-based, Canis lupus familiaris; design: dose 10 mg/kg, route intravenous; conditions: in vivo
Method in brief: (§8)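 Anesthetized dogs received a cumulative IV infusion of 1, 3 and 10 mg/kg, each dose infused over 30 min. Mean arterial pressure, heart rate and ECG intervals including QTc were compared with vehicle-treated animals. Plasma drug level was measured at the end of infusion.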

[10] = Half life in rhesus monkey; assay type: ADME, organism-based, Macaca mulatta; conditions: in vivo; method in brief: as §6
Rattus norvegicus [11] = experiment: Toxicity in Sprague-Dawley rat at 30 mg/kg, po by rotarod test; assay type: organism-based; design: dose 30 mg/kg, route oral; conditions: in vivo; method in brief: as §2
Rattus norvegicus [12] = experiment: Reduction of body weight in DIO rat assessed as weight change at 1 mg/kg, po after 18 hrs; assay type: functional; method in brief: as §1
Canis familiaris [13] = experiment: Toxicity in anesthetized dog assessed as change in ECG intervals up to 10 mg/kg, iv relative to control; assay type: organism-based, Canis lupus familiaris; design: dose 10 mg/kg, route intravenous; conditions: in vivo; method in brief: as §8
[14] = target: GABA-A receptor; alpha-1/beta-3/gamma-2 (Homo sapiens) (UniProt P14867+P18507+P28472); experiment: Partial agonist activity at human alpha-1-beta-3-gamma-2 GABAA receptor expressed in […] cells at 3 uM; assay type: functional, cell-based
Method in brief: (§9)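 Whole-cell electrophysiology in Ltk cells expressing human α1β3γ2 GABA_A receptors. EC50 determined, and maximal efficacy expressed relative to the maximum GABA response.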

[15] = Inhibition of rat GABAA receptor
Method in brief: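 Rat GABA_A ligand-gated ion-channel binding, run within a 175-assay radioligand binding and enzymatic screening panel. IC50 estimated.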

Mus musculus [16] = experiment: Toxicity in CD1 mouse assessed as ataxia at 100 mg/kg, po; assay type: organism-based; design: dose 100 mg/kg, route oral; conditions: in vivo
Brain [17] = experiment: Drug level in CD1 mouse brain at 30 mg/kg, po; assay type: ADME, organism-based; design: dose 30 mg/kg, route oral; conditions: in vivo, read-out: Drug uptake
[18] = Ratio of drug level in brain to plasma in rat at 1 mg/kg, iv after 4 hrs; assay type: ADME, organism-based; design: dose 1 mg/kg, route intravenous
[19] = target: Voltage-gated inwardly rectifying potassium channel KCNH2 (Homo sapiens, UniProt Q12809); experiment: Inhibition of human ERG potassium channel
Mus musculus [20] = experiment: Reduction of body weight in Cnr1+/+ C57BL/6 mouse at 1 mg/kg, po measured for 18 hrs; assay type: functional
Method in brief: (§10)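 The overnight food intake study used ad libitum fed male mice aged 14–16 weeks, Cnr1+/+ (n = 10) and Cnr1−/− (n = 7). Mice received a single oral dose of 1 mg/kg. Food intake and body weight change were measured over 18 h relative to vehicle-treated mice.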

Plasma [21] = experiment: Drug level in CD1 mouse plasma at 100 mg/kg, po; assay type: ADME, organism-based; design: dose 100 mg/kg, route oral; conditions: in vivo, read-out: Drug uptake
Cytochrome P450 3A4 = Cytochrome P450 3A4 (Homo sapiens, UniProt P08684); experiment: Inhibition of CYP3A4; assay type: ADME; method in brief: as §7
Mus musculus [22] = experiment: Suppression of food intake in Cnr1+/+ C57BL/6 mouse at 1 mg/kg, po measured for 18 hrs by overnight food intake study; assay type: functional; method in brief: as §10
Mus musculus [23] = experiment: Toxicity in CD1 mouse assessed as hyperactive response at 100 mg/kg, po; assay type: organism-based; design: dose 100 mg/kg, route oral; conditions: in vivo
[24] = Bioavailability in dog; assay type: ADME, organism-based, Canis lupus familiaris; conditions: in vivo; method in brief: as §6
[25] = Drug level in rat plasma at 1 mg/kg, iv after 4 hrs; assay type: ADME, organism-based; design: dose 1 mg/kg, route intravenous; conditions: read-out: Drug uptake
Cytochrome P450 1A2 = target: T1, Cytochrome P450 1A2 (Homo sapiens, UniProt P05177); experiment: Inhibition of CYP1A2; assay type: ADME; method in brief: as §7
T1 sequence (P05177 whole entry): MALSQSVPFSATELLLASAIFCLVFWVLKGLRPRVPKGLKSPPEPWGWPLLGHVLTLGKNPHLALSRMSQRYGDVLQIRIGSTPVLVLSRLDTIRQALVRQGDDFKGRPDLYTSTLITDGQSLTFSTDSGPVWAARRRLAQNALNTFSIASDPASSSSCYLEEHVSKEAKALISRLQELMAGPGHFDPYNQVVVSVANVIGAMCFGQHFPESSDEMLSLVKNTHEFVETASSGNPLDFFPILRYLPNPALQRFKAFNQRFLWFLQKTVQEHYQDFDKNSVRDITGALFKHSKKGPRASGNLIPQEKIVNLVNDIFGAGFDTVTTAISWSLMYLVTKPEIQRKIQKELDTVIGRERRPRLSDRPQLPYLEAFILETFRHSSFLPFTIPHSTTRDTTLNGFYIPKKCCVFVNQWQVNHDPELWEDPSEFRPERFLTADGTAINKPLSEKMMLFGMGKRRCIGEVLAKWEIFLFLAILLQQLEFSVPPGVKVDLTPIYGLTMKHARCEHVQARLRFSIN

[26] = Half life in rat; assay type: ADME, organism-based; conditions: in vivo
[27] = Bioavailability in rhesus monkey; assay type: ADME, organism-based, Macaca mulatta; conditions: in vivo; method in brief: as §6
Plasma [28] = experiment: Drug level in CD1 mouse plasma at 30 mg/kg, po; assay type: ADME, organism-based; design: dose 30 mg/kg, route oral; conditions: in vivo, read-out: Drug uptake
Rattus norvegicus [29] = experiment: Reduction of body weight in DIO rat assessed as weight change at 0.3 mg/kg, po after 2 weeks; assay type: functional, organism-based; design: dose 0.3 mg/kg; method in brief: as §3
Brain [30] = experiment: Drug level in Sprague-Dawley rat brain at 30 mg/kg, po; assay type: ADME, organism-based; design: dose 30 mg/kg, route oral; conditions: in vivo, read-out: Drug uptake; method in brief: as §2
[31] = Plasma clearance in rat; assay type: ADME, organism-based
[32] = Plasma clearance in rhesus monkey; assay type: ADME, organism-based, Macaca mulatta; method in brief: as §6
[33] = Metabolic stability in rat bile assessed as compound recovery at 1 mg/kg; assay type: ADME, organism-based; design: dose 1 mg/kg; conditions: read-out: Activity; method in brief: as §4
[34] = Plasma clearance in dog; assay type: ADME, organism-based, Canis lupus familiaris; method in brief: as §6
Cytochrome P450 2C19 = Cytochrome P450 2C19 (Homo sapiens, UniProt P33261); experiment: Inhibition of CYP2C19; assay type: ADME; method in brief: as §7
Brain [35] = experiment: Drug level in CD1 mouse brain at 100 mg/kg, po; assay type: ADME, organism-based; design: dose 100 mg/kg, route oral; conditions: in vivo, read-out: Drug uptake
Rattus norvegicus [36] = experiment: Reduction of body weight in DIO rat assessed as weight change at 1 mg/kg, po after 2 weeks; assay type: functional, organism-based; design: dose 1 mg/kg; method in brief: as §3
Rattus norvegicus [37] = experiment: Suppression of cumulative food intake in rat at 1 mg/kg, po relative to control; assay type: functional; method in brief: as §5
Rattus norvegicus [38] = experiment: Suppression of food intake in DIO rat at 1 mg/kg, po measured 18 hrs post dose on day 14 relative to control
Canis familiaris [39] = experiment: Plasma concentration in anesthetized dog at up to 10 mg/kg, iv measured at the end of infusion; assay type: ADME, organism-based, Canis lupus familiaris; design: dose 10 mg/kg, route intravenous; conditions: in vivo; method in brief: as §8
Rattus norvegicus [40] = experiment: Reduction of body weight in rat at 1 mg/kg, po relative to control; assay type: functional; design: scale not given: the % may be the effect or the level left; method in brief: as §5
[41] = target: GABA-A receptor; agonist GABA site; experiment: Partial agonist activity at human alpha-1-beta-3-gamma-2 GABAA receptor expressed in […] cells; assay type: functional, cell-based; method in brief: as §9
Canis familiaris [42] = experiment: Toxicity in anesthetized dog assessed as change in mean arterial pressure up to 10 mg/kg, iv relative to control; assay type: organism-based, Canis lupus familiaris, Artery; design: dose 10 mg/kg, route intravenous; conditions: in vivo; method in brief: as §8

Cytochrome P450 2C9, sequence (P11712 whole entry, canonical isoform): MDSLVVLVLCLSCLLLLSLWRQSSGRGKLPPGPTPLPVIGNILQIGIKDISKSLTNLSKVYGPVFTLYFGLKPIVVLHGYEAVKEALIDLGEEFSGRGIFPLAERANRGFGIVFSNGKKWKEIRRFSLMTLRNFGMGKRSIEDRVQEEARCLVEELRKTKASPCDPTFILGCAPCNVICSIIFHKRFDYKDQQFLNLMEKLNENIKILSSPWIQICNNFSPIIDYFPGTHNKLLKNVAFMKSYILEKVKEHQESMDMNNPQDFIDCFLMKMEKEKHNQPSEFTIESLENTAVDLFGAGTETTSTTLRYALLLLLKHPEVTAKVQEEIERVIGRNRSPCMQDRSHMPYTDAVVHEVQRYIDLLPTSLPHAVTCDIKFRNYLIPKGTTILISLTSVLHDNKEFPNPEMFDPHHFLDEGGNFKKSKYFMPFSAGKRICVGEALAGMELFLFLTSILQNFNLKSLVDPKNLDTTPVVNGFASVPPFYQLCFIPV
Voltage-gated inwardly rectifying potassium channel KCNH2, sequence (Q12809 whole entry): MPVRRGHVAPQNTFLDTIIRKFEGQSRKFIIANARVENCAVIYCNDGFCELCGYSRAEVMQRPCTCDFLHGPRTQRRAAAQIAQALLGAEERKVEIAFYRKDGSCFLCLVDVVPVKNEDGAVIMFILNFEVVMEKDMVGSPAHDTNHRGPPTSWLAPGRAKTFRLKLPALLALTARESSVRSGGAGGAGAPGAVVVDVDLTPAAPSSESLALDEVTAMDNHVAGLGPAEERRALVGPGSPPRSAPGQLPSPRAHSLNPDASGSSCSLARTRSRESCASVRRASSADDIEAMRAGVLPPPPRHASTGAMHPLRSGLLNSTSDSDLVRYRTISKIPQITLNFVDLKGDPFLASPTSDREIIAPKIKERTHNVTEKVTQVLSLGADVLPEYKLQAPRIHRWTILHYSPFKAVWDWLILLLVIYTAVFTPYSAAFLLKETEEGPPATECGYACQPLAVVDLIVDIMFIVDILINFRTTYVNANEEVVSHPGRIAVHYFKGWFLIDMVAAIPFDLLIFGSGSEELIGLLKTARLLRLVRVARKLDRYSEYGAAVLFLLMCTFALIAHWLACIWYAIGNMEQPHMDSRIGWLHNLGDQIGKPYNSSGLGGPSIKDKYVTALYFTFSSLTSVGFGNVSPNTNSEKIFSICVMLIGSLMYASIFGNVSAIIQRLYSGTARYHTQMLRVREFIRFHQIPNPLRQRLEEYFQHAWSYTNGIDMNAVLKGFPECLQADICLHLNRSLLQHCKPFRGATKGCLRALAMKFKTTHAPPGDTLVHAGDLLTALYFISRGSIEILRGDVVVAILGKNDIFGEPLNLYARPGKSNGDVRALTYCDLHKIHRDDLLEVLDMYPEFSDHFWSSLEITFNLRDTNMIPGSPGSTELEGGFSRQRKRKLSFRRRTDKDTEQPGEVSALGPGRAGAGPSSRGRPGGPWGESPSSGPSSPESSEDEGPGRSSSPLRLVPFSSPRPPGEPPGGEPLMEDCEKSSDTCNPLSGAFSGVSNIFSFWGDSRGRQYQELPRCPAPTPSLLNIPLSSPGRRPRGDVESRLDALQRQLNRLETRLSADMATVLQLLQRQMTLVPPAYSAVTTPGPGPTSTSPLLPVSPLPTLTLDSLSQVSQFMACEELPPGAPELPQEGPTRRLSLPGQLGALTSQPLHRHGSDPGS
Cytochrome P450 2D6, sequence (P10635 whole entry): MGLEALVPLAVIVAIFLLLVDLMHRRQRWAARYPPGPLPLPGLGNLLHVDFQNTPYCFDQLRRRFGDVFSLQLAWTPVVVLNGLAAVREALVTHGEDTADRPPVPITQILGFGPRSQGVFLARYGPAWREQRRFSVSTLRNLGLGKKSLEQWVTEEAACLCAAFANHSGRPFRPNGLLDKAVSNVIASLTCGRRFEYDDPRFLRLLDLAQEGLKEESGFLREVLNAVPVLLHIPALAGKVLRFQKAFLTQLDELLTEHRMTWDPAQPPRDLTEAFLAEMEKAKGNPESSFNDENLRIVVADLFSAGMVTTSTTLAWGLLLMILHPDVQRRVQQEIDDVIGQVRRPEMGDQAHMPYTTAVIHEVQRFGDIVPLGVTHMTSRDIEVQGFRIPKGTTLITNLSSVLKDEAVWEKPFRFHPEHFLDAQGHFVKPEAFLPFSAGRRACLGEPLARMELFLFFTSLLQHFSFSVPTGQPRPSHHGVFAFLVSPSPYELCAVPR
Cytochrome P450 3A4, sequence (P08684 whole entry): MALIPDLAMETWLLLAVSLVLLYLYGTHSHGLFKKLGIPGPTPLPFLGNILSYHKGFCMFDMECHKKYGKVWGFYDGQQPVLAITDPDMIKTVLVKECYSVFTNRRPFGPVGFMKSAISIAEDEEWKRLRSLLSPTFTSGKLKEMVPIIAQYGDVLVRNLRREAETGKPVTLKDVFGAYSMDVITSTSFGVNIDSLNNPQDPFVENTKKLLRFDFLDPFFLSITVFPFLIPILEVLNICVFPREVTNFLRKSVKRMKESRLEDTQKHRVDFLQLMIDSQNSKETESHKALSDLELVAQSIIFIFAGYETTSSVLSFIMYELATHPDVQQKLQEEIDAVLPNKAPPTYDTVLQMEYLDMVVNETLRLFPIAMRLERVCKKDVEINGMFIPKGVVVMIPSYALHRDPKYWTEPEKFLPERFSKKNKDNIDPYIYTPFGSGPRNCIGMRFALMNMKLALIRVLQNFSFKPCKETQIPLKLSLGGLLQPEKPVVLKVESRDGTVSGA
Cytochrome P450 2C19, sequence (P33261 whole entry): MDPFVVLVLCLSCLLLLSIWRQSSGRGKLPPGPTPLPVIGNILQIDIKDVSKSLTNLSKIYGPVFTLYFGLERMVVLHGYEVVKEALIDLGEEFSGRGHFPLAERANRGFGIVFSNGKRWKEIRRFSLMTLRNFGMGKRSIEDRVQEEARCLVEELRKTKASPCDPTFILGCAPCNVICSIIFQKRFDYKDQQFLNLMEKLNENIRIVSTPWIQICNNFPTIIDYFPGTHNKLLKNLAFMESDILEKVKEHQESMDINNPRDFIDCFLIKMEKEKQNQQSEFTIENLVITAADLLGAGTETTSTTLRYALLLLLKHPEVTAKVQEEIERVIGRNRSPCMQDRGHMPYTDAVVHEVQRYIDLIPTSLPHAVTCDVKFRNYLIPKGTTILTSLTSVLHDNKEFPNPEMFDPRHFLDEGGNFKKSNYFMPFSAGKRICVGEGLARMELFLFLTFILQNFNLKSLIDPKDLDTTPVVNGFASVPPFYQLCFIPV

SMILES: CC(C)(O)C(=O)c1oc2nc(-c3ccccc3Cl)c(-c3ccc(Cl)cc3)cc2c1NC(=O)CO
- Activity (Rattus norvegicus [1]): 47%
- concentration (Plasma [2]): 500 nM
- Activity (Rattus norvegicus [3]): inactive
- dose excreted [4]: 5%
- Activity (Rattus norvegicus [5]): -2 g
- half-life [6]: 1.8 h
- concentration at 4 h [7]: 94 nM
- IC50 (Cytochrome P450 2C9): 17 µM
- bioavailability [8]: 64%
- IC50 (Cytochrome P450 2D6): 73 µM
- Activity (Canis familiaris [9]): Non-toxic
- half-life [10]: 17 h
- Activity (Rattus norvegicus [11]): Non-toxic
- Activity (Rattus norvegicus [12]): -7 g
- Activity (Canis familiaris [13]): Non-toxic
- Efficacy [14]: 18%
- IC50 [15]: 1.8 µM
- Activity (Mus musculus [16]): Toxic
- concentration (Brain [17]): 2300 nM
- Kp at 4 h [18]: 0.64
- IC50 [19]: 6.6 µM
- Activity (Mus musculus [20]): -0.79 g
- concentration (Plasma [21]): 24000 nM
- IC50 (Cytochrome P450 3A4): 98 µM
- Activity (Mus musculus [22]): 53%
- Activity (Mus musculus [23]): Toxic
- bioavailability [24]: 9%
- concentration at 4 h [25]: 147 nM
- IC50 (Cytochrome P450 1A2): > 100 µM
- half-life [26]: 7.5 h
- bioavailability [27]: 50%
- concentration (Plasma [28]): 7000 nM
- Activity (Rattus norvegicus [29]): Active
- concentration (Brain [30]): 500 nM
- clearance [31]: 8.6 mL/min/kg
- clearance [32]: 2.1 mL/min/kg
- dose excreted [33]: 87%
- clearance [34]: 33 mL/min/kg
- IC50 (Cytochrome P450 2C19): 43 µM
- concentration (Brain [35]): 6500 nM
- Activity (Rattus norvegicus [36]): Active
- Activity (Rattus norvegicus [37]): 24%
- Activity (Rattus norvegicus [38]): 24%
- concentration (Canis familiaris [39]): 50000 nM
- Activity (Rattus norvegicus [40]): 4.3%
- EC50 [41]: 0.7 µM
- Activity (Canis familiaris [42]): Non-toxic
